Experiments:
Conditions in all cases: in vivo
Rattus norvegicus [1] = assay: Biodistribution in thyroid of Immature Female rat after 12 hour administration of 3 micro Ci (111 kBq) in the absence of 60 microg estradiol; assay type: ADME, organism-based, Thyroid gland
Summary of the method: (§1)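 Immature female Long Evans rats (21–24 days, 45–70 g), three to five per group, given 125I-labeled steroid (3 μCi, 111 kBq) by lateral tail vein without anesthesia. Vehicle: ethanol diluted in saline with 1% Tween-80, final ethanol 9%, 0.22 μm filtered. +E2 groups received 60 μg unlabeled estradiol co-injected. Killed under ether at set times; tissues KCl-washed, blotted, weighed, gamma counted; %ID/g, mean with SE.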

Rattus norvegicus [2] = assay: Biodistribution in thyroid of Immature Female rat after 1 hr administration of 3 micro Ci (111 kBq) in the presence of (+E2); assay type: ADME, organism-based, Thyroid gland; summary of the method: as §1
Rattus norvegicus [3] = assay: Biodistribution in thyroid of Immature Female rat after 3 hour administration of 3 micro Ci (111 kBq) in the absence of 60 microg estradiol; assay type: ADME, organism-based, Thyroid gland; summary of the method: as §1
Rattus norvegicus [4] = assay: Biodistribution in thyroid of Immature Female rat after 5 hour administration of 3 micro Ci (111 kBq) in the absence of 60 microg estradiol; assay type: ADME, organism-based, Thyroid gland; summary of the method: as §1
Rattus norvegicus [5] = assay: Biodistribution in fat of Immature Female rat after 3 hour administration of 3 micro Ci (111 kBq) in the absence of 60 microg estradiol; assay type: ADME, organism-based, Adipose tissue
Summary of the method: (§2)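 Immature female Long Evans rats (21–24 days, 45–70 g), unanesthetized in retention cages, given 3 µCi (111 kBq) 125I-labeled steroid i.v. via lateral tail vein. Vehicle was ethanol diluted in saline containing 1% Tween-80, giving 9% ethanol final. The blocking group received 60 µg unlabeled estradiol co-injected. Rats were killed under ether by axillary bleeding, and tissues were KCl-washed and gamma-counted. Data are %ID/g, mean ± SE, n=3–5.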

Rattus norvegicus [6] = assay: Biodistribution in fat of Immature Female rat after 5 hour administration of 3 micro Ci (111 kBq) in the absence of 60 microg estradiol; assay type: ADME, organism-based, Adipose tissue; summary of the method: as §2
Rattus norvegicus [7] = assay: Biodistribution in uterus of Immature Female rat after 3 hour administration of 3 micro Ci (111 kBq) in the absence of 60 microg estradiol; assay type: ADME, organism-based
Summary of the method: (§3)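 Immature female Long Evans rats (21–24 days, 45–70 g), 3–5 per group, unanesthetized in retention cages, given 3 μCi (111 kBq) 125I-labeled steroid by lateral tail vein. Vehicle: ethanol diluted with saline containing 1% Tween-80, final ethanol 9%. +E2 group co-injected 60 μg unlabeled estradiol (1 h only). Killed under ether; tissues KCl-washed, weighed, gamma-counted. Output: %ID/g (mean, SE) and uterus to blood or nontarget (muscle, spleen, lungs) ratios.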

Rattus norvegicus [8] = assay: Biodistribution in uterus of Immature Female rat after 5 hour administration of 3 micro Ci (111 kBq) in the absence of 60 microg estradiol; assay type: ADME, organism-based; summary of the method: as §3
Rattus norvegicus [9] = assay: Biodistribution in uterus / blood of Immature Female rat after 12 hour administration of 3 micro Ci (111 kBq) in the absence of 60 microg estradiol; assay type: ADME, organism-based
Summary of the method: (§4)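 Same in vivo procedure: immature female Long Evans rats (21–24 days), three to five per group, 3 μCi (111 kBq) tracer i.v. via tail vein in 9% ethanol/saline/1% Tween-80, ± 60 μg estradiol co-injected at 1 h. Uterus %ID/g (gamma counting) divided by blood, or by nontarget organ (muscle, spleen, lungs), %ID/g to give ratios.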

Rattus norvegicus [10] = assay: Biodistribution in blood of Immature Female rat after 1 hr administration of 3 micro Ci (111 kBq) in the absence of 60 microg estradiol; assay type: ADME, organism-based; summary of the method: as §2
Rattus norvegicus [11] = assay: Biodistribution in lungs of Immature Female rat after 3 hour administration of 3 micro Ci (111 kBq) in the absence of 60 microg estradiol; assay type: ADME, organism-based, Lung; summary of the method: as §2
Rattus norvegicus [12] = assay: Biodistribution in lungs of Immature Female rat after 5 hour administration of 3 micro Ci (111 kBq) in the absence of 60 microg estradiol; assay type: ADME, organism-based, Lung; summary of the method: as §2
Rattus norvegicus [13] = assay: Biodistribution in muscle of Immature Female rat after 1 hr administration of 3 micro Ci (111 kBq) in the presence of (+E2); assay type: ADME, organism-based, Muscle tissue; summary of the method: as §1
Rattus norvegicus [14] = assay: Biodistribution in muscle of Immature Female rat after 3 hour administration of 3 micro Ci (111 kBq) in the absence of 60 microg estradiol; assay type: ADME, organism-based, Muscle tissue; summary of the method: as §1
Rattus norvegicus [15] = assay: Biodistribution in muscle of Immature Female rat after 5 hour administration of 3 micro Ci (111 kBq) in the absence of 60 microg estradiol; assay type: ADME, organism-based, Muscle tissue; summary of the method: as §1
Rattus norvegicus [16] = assay: Biodistribution in spleen of Immature Female rat after 12 hour administration of 3 micro Ci (111 kBq) in the absence of 60 microg estradiol; assay type: ADME, organism-based; summary of the method: as §1
Rattus norvegicus [17] = assay: Biodistribution in spleen of Immature Female rat after 1 hr administration of 3 micro Ci (111 kBq) in the absence of 60 microg estradiol; assay type: ADME, organism-based; summary of the method: as §1
Rattus norvegicus [18] = assay: Biodistribution in spleen of Immature Female rat after 1 hr administration of 3 micro Ci (111 kBq) in the presence of (+E2); assay type: ADME, organism-based; summary of the method: as §1
Rattus norvegicus [19] = assay: Biodistribution in spleen of Immature Female rat after 3 hour administration of 3 micro Ci (111 kBq) in the absence of 60 microg estradiol; assay type: ADME, organism-based; summary of the method: as §1
Rattus norvegicus [20] = assay: Biodistribution in uterus / spleen, muscle, lungs of Immature Female rat after 1 hr administration of 3 micro Ci (111 kBq) in the absence of 60 microg estradiol; assay type: ADME, organism-based; summary of the method: as §4
Rattus norvegicus [21] = assay: Biodistribution in uterus / spleen, muscle, lungs of Immature Female rat after 1 hr administration of 3 micro Ci (111 kBq) in the presence of (+E2); assay type: ADME, organism-based; summary of the method: as §4
Rattus norvegicus [22] = assay: Biodistribution in uterus / spleen, muscle, lungs of Immature Female rat after 5 hour administration of 3 micro Ci (111 kBq) in the absence of 60 microg estradiol; assay type: ADME, organism-based; summary of the method: as §4
Rattus norvegicus [23] = assay: Biodistribution in kidney of Immature Female rat after 1 hr administration of 3 micro Ci (111 kBq) in the presence of (+E2); assay type: ADME, organism-based; summary of the method: as §2
Rattus norvegicus [24] = assay: Biodistribution in kidney of Immature Female rat after 3 hour administration of 3 micro Ci (111 kBq) in the absence of 60 microg estradiol; assay type: ADME, organism-based; summary of the method: as §2
Rattus norvegicus [25] = assay: Biodistribution in liver of Immature Female rat after 12 hour administration of 3 micro Ci (111 kBq) in the absence of 60 microg estradiol; assay type: ADME, organism-based; summary of the method: as §2
Rattus norvegicus [26] = assay: Biodistribution in liver of Immature Female rat after 5 hour administration of 3 micro Ci (111 kBq) in the absence of 60 microg estradiol; assay type: ADME, organism-based; summary of the method: as §2
Rattus norvegicus [27] = assay: Biodistribution in lungs of Immature Female rat after 12 hour administration of 3 micro Ci (111 kBq) in the absence of 60 microg estradiol; assay type: ADME, organism-based, Lung; summary of the method: as §2
Rattus norvegicus [28] = assay: Biodistribution in lungs of Immature Female rat after 1 hr administration of 3 micro Ci (111 kBq) in the absence of 60 microg estradiol; assay type: ADME, organism-based, Lung; summary of the method: as §2
Rattus norvegicus [29] = assay: Biodistribution in lungs of Immature Female rat after 1 hr administration of 3 micro Ci (111 kBq) in the presence of (+E2); assay type: ADME, organism-based, Lung; summary of the method: as §2
Rattus norvegicus [30] = assay: Biodistribution in uterus / blood of Immature Female rat after 1 hr administration of 3 micro Ci (111 kBq) in the presence of (+E2); assay type: ADME, organism-based; summary of the method: as §4
Rattus norvegicus [31] = assay: Biodistribution in uterus / blood of Immature Female rat after 5 hour administration of 3 micro Ci (111 kBq) in the absence of 60 microg estradiol; assay type: ADME, organism-based; summary of the method: as §4
Rattus norvegicus [32] = assay: Biodistribution in uterus of Immature Female rat after 1 hr administration of 3 micro Ci (111 kBq) in the absence of 60 microg estradiol; assay type: ADME, organism-based; summary of the method: as §3

| ID/g (Rattus norvegicus [1]) | ID/g (Rattus norvegicus [2]) | ID/g (Rattus norvegicus [3]) | ID/g (Rattus norvegicus [4]) | ID/g (Rattus norvegicus [5]) | ID/g (Rattus norvegicus [6]) | ID/g (Rattus norvegicus [7]) | ID/g (Rattus norvegicus [8]) | ID/g (Rattus norvegicus [9]) | ID/g (Rattus norvegicus [10]) | ID/g (Rattus norvegicus [11]) | ID/g (Rattus norvegicus [12]) | ID/g (Rattus norvegicus [13]) | ID/g (Rattus norvegicus [14]) | ID/g (Rattus norvegicus [15]) | ID/g (Rattus norvegicus [16]) | ID/g (Rattus norvegicus [17]) | ID/g (Rattus norvegicus [18]) | ID/g (Rattus norvegicus [19]) | ID/g (Rattus norvegicus [20]) | Compound | further results |
| --- | --- | --- | --- | --- | --- | --- | --- | --- | --- | --- | --- | --- | --- | --- | --- | --- | --- | --- | --- | --- | --- |
| 1899% | 170% | 882% | 1210% | 1.15% | 0.66% | 9.59% | 8.81% | 50.35% | 0.54% | 0.54% | 0.35% | 2.3% | 0.38% | 0.29% | 0.22% | 0.59% | 5.3% | 0.39% | 13.04% | CO[C@H]1C[C@@]2(C)[C@@H](CC[C@@]2(O)/C=C\I)[C@@H]2CCc3cc(O)c(F)cc3[C@H]21 | ID/g (Rattus norvegicus [21]): 0.64%; ID/g (Rattus norvegicus [22]): 25.79%; ID/g (Rattus norvegicus [23]): 2.83%; ID/g (Rattus norvegicus [24]): 1.02%; ID/g (Rattus norvegicus [25]): 0.65%; ID/g (Rattus norvegicus [26]): 1.12%; ID/g (Rattus norvegicus [27]): 0.13%; ID/g (Rattus norvegicus [28]): 0.76%; ID/g (Rattus norvegicus [29]): 1.52%; ID/g (Rattus norvegicus [30]): 1.12%; ID/g (Rattus norvegicus [31]): 27.8%; ID/g (Rattus norvegicus [32]): 8.36% |
| 475% | 71% | 126% | 274% | 2.04% | 1.69% | 10.45% | 12.04% | 122.53% | 0.26% | 0.69% | 0.52% | 0.91% | 0.56% | 0.45% | 0.22% | 0.79% | 0.78% | 0.48% | 9.17% | CO[C@H]1C[C@@]2(C)[C@@H](CC[C@@]2(O)/C=C/I)[C@@H]2CCc3c(ccc(O)c3F)[C@H]21 | ID/g (Rattus norvegicus [21]): 1.02%; ID/g (Rattus norvegicus [22]): 26.5%; ID/g (Rattus norvegicus [23]): 1.28%; ID/g (Rattus norvegicus [24]): 1.3%; ID/g (Rattus norvegicus [25]): 2.28%; ID/g (Rattus norvegicus [26]): 2.72%; ID/g (Rattus norvegicus [27]): 0.3%; ID/g (Rattus norvegicus [28]): 1.07%; ID/g (Rattus norvegicus [29]): 1.95%; ID/g (Rattus norvegicus [30]): 3.57%; ID/g (Rattus norvegicus [31]): 68.66%; ID/g (Rattus norvegicus [32]): 8.02% |
